Measured values from ChEMBL document CHEMBL2176985 (J Med Chem, 2012).
Calls of active or inactive are those of the source. The calls are words filed in the database; no cut-off is given here.

Columns and labels:
[1] = target: T1, Acetylcholine receptor; alpha1/beta1/delta/gamma (Homo sapiens, UniProt P02708+P07510+P11230+Q07001); assay: Antagonist activity at human alpha1beta1gammadelta nAChR expressed in human TE671/RD cells assessed as inhibition of 86Rb+ efflux preincubated for 10 mins by liquid scintillation counting; format: functional, cell-based
Method in brief: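 Cells loaded with ⁸⁶Rb⁺ were pre-exposed to test drug for 10 min. […] Efflux was normalized to intracellular ⁸⁶Rb⁺ available at that step. Nonspecific efflux came from 100 µM mecamylamine or buffer. Inactivation IC50 was obtained by curve fit.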

[2] = target: T1, Acetylcholine receptor; alpha1/beta1/delta/gamma; assay: Agonist activity at human alpha1beta1gammadelta nAChR expressed in human TE671/RD cells assessed as stimulation of 86Rb+ efflux preincubated for 10 mins by liquid scintillation counting; format: functional, cell-based
[3] = target: T2, Neuronal acetylcholine receptor; alpha3/beta4 (Homo sapiens, UniProt P30926+P32297); assay: Antagonist activity at human alpha3beta4 nAChR expressed in human SH-SY5Y cells assessed as inhibition of 86Rb+ efflux preincubated for 10 mins by liquid scintillation counting; format: functional, cell-based
Method in brief: (§1)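 Cells loaded with ⁸⁶Rb⁺ were pre-exposed to test drug for 10 min. Efflux was normalized to intracellular ⁸⁶Rb⁺ available at that step. Nonspecific efflux came from 100 µM mecamylamine or buffer. Inactivation IC50 was obtained by curve fit.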

[4] = target: T2, Neuronal acetylcholine receptor; alpha3/beta4; assay: Agonist activity at human alpha3beta4 nAChR expressed in human SH-SY5Y cells assessed as stimulation of 86Rb+ efflux preincubated for 10 mins by liquid scintillation counting; format: functional, cell-based
[5] = target: T3, Neuronal acetylcholine receptor; alpha4/beta2 (Homo sapiens, UniProt P17787+P43681); assay: Antagonist activity at human alpha4beta2 nAChR expressed in human SH-EP1 cells assessed as inhibition of 86Rb+ efflux preincubated for 10 mins by liquid scintillation counting; format: functional, cell-based; method in brief: as §1
[6] = target: T3, Neuronal acetylcholine receptor; alpha4/beta2; assay: Agonist activity at human alpha4beta2 nAChR expressed in human SH-EP1 cells assessed as stimulation of 86Rb+ efflux preincubated for 10 mins by liquid scintillation counting; format: functional, cell-based
[7] = target: Neuronal acetylcholine receptor; alpha4/beta4 (Rattus norvegicus) (UniProt P09483+P12392); assay: Displacement of [3H]Epibatidine from rat alpha4beta4 nAChR at 10 uM; format: protein-complex assay
[8] = target: T4, Neuronal acetylcholine receptor; alpha4/beta2 (Rattus norvegicus, UniProt P09483+P12390); assay: Displacement of [3H]Epibatidine from alpha4beta2 nAChR in rat brain; format: tissue-based
[9] = target: T4, Neuronal acetylcholine receptor; alpha4/beta2; assay: Displacement of [3H]Epibatidine from rat alpha4beta2 nAChR; format: protein-complex assay
[10] = target: Neuronal acetylcholine receptor; alpha3/beta4 (Rattus norvegicus) (UniProt P04757+P12392); assay: Displacement of [3H]Epibatidine from rat alpha3beta4 nAChR at 10 uM; format: protein-complex assay
[11] = target: Neuronal acetylcholine receptor; alpha3/beta2 (Rattus norvegicus, UniProt P04757+P12390); assay: Displacement of [3H]Epibatidine from rat alpha3beta2 nAChR; format: protein-complex assay
[12] = test system: Neuronal acetylcholine receptor alpha2/beta4 (Rattus norvegicus); assay: Displacement of [3H]Epibatidine from rat alpha2beta4 nAChR at 10 uM
Mus musculus [13] = assay: Antidepressant activity in BALB/cJ mouse assessed as reduction of immobility time at 5 to 30 mg/kg, ip administered 30 mins before test measured over 6 mins trial by post hoc Fisher's LSD test; format: functional, organism-based
Mus musculus [14] = assay: Antidepressant activity in BALB/cJ mouse assessed as reduction of immobility time at 5 to 30 mg/kg, ip administered 30 mins before test measured over 6 mins trial by forced swim test; format: functional, organism-based
[15] = Agonist activity at ganglionic nAChR; format: functional
[16] = target: T1, Acetylcholine receptor; alpha1/beta1/delta/gamma; assay: Binding affinity to muscle type alpha1beta1gammadelta-nAChR; format: protein-complex assay, Muscle tissue
Mus musculus [17] = assay: Antidepressant activity in BALB/cJ mouse assessed as reduction of immobility time at 1 to 3 mg/kg, ip administered 30 mins before test measured over 6 mins trial by forced swim test; format: functional, organism-based
[18] = target: T3, Neuronal acetylcholine receptor; alpha4/beta2; assay: Antagonist activity at human alpha4beta2 nAChR expressed in human SH-EP1 cells assessed as inhibition of 86Rb+ efflux preincubated for 10 mins by liquid scintillation counting relative to control; format: functional, cell-based; method in brief: as §1
[19] = target: T3, Neuronal acetylcholine receptor; alpha4/beta2; assay: Agonist activity at human low-sensitivity alpha4beta2 nAChR expressed in human SH-EP1 cells assessed as stimulation of 86Rb+ efflux preincubated for 10 mins by liquid scintillation counting relative to control; format: functional, cell-based
[20] = target: T3, Neuronal acetylcholine receptor; alpha4/beta2; assay: Agonist activity at human high-sensitivity alpha4beta2 nAChR expressed in human SH-EP1 cells assessed as stimulation of 86Rb+ efflux preincubated for 10 mins by liquid scintillation counting relative to control; format: functional, cell-based
[21] = target: Neuronal acetylcholine receptor; alpha4/beta4 (Homo sapiens, UniProt P30926+P43681); assay: Binding affinity to alpha4beta4 nAChR; format: protein-complex assay
Mus musculus [22] = assay: Antidepressant activity in BALB/cJ mouse assessed as reduction of immobility time at 20 mg/kg, ip administered 30 mins before test measured over 6 mins trial by forced swim test; format: functional, organism-based; design: dose 20 mg/kg

T4 sequence (P09483 whole entry): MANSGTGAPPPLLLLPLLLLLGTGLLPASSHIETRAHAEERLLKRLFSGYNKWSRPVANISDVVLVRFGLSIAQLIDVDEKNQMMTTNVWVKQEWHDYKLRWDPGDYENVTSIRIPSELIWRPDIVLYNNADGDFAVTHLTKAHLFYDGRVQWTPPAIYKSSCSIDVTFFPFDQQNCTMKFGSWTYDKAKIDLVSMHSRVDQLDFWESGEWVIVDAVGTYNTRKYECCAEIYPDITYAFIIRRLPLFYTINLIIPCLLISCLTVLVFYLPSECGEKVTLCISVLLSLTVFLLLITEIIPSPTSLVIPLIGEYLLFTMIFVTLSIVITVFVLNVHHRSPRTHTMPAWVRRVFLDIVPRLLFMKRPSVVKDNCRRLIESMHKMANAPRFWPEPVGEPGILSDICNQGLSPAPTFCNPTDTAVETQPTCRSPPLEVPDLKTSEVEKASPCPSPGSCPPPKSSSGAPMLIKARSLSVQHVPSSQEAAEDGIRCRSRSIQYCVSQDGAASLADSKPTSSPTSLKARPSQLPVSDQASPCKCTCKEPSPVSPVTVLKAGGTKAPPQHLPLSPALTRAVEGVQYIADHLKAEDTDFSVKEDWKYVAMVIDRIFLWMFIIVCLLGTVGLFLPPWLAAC
T4 sequence (P12390 whole entry): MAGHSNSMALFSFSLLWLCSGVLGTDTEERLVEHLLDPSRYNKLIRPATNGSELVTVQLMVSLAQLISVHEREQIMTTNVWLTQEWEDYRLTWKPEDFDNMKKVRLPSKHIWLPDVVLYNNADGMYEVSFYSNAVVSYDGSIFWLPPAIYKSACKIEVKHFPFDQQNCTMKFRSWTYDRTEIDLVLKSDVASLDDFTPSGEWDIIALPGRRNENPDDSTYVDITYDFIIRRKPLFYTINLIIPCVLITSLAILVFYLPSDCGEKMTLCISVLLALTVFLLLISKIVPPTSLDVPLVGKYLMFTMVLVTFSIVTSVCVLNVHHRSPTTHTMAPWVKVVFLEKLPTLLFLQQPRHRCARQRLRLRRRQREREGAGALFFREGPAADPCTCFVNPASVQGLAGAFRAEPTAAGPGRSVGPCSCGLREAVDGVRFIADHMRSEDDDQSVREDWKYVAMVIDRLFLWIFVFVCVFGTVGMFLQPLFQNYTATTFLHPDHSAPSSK
T3 sequence (P17787 whole entry): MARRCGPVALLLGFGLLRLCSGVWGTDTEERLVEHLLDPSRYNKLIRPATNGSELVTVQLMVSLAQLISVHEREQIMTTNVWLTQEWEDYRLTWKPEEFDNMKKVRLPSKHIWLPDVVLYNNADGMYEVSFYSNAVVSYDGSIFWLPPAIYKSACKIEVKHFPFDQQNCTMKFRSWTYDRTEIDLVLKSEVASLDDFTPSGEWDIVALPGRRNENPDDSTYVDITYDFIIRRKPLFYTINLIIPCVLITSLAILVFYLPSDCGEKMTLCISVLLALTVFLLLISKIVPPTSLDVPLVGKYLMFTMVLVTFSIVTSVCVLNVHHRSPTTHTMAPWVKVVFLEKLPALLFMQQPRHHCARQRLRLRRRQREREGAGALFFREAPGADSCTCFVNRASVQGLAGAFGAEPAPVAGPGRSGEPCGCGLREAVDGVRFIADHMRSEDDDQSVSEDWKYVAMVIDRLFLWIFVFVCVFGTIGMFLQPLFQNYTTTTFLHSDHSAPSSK
T3 sequence (P43681 whole entry): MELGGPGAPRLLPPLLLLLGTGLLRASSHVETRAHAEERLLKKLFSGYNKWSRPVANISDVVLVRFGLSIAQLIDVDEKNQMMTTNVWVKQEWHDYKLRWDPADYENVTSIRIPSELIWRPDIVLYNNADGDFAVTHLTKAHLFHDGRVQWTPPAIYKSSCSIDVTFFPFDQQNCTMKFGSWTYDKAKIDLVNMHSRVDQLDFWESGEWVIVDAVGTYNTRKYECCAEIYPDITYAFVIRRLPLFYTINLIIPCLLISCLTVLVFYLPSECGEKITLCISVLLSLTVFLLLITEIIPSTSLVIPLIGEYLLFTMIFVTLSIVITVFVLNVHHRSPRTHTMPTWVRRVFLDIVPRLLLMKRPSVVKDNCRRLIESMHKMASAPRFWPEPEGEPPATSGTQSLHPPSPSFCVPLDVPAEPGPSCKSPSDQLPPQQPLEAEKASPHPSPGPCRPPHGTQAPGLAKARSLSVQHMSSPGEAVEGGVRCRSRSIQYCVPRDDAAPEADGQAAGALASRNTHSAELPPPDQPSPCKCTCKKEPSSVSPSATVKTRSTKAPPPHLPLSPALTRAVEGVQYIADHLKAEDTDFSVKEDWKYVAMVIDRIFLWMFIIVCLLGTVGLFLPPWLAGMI
T1 sequence (P02708 whole entry): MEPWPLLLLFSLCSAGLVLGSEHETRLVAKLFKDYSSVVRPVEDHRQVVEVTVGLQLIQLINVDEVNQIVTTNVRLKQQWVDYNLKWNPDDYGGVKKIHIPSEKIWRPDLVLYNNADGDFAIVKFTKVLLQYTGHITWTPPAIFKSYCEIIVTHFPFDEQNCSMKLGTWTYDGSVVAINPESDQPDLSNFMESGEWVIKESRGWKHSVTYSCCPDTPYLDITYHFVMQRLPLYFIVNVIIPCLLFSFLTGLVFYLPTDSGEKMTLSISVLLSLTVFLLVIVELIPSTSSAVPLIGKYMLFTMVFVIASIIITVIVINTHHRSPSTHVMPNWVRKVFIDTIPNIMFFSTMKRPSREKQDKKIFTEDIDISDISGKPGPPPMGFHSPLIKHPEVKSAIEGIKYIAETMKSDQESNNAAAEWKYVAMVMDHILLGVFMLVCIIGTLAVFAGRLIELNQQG
T1 sequence (P07510 whole entry): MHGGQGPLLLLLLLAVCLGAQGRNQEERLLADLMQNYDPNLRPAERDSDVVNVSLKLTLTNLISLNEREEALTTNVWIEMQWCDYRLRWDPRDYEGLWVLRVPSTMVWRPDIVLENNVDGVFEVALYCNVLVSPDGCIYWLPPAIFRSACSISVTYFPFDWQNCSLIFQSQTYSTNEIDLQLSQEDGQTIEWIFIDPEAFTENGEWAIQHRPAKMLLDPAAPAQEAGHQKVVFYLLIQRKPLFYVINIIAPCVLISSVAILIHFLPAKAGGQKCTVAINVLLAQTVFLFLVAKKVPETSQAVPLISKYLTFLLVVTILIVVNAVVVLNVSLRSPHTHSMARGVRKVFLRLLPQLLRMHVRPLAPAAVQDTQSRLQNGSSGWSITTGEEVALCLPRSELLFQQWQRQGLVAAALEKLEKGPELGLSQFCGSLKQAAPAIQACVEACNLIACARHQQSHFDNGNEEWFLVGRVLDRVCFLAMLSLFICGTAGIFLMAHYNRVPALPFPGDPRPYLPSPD
T1 sequence (P11230 whole entry): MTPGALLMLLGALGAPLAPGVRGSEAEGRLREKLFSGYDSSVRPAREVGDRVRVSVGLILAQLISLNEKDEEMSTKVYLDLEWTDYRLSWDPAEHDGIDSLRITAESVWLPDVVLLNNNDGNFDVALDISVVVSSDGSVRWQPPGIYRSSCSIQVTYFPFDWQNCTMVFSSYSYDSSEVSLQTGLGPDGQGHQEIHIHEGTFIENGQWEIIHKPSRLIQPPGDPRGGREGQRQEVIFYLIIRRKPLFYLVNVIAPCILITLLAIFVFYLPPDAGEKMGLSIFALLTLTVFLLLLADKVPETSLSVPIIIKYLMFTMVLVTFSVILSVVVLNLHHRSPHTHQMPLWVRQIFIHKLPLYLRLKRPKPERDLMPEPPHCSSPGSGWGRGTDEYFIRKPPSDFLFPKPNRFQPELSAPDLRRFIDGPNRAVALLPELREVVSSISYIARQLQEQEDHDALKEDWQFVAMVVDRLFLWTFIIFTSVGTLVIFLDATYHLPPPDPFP
T1 sequence (Q07001 whole entry): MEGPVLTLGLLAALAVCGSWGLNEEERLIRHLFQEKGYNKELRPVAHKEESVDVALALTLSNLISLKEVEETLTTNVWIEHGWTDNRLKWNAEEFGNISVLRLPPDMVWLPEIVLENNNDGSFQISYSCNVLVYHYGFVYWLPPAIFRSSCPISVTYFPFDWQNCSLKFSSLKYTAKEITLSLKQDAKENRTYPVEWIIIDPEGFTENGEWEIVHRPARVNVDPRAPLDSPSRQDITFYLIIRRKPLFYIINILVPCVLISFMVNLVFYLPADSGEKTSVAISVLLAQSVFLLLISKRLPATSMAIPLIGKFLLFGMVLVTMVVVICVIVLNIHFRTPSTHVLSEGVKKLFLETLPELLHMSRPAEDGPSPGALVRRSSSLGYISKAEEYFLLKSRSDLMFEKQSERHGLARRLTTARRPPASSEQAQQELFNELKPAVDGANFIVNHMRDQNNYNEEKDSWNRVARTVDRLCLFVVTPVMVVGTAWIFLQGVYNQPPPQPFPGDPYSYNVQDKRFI
Sequence of Neuronal acetylcholine receptor; alpha3/beta2 (P04757 whole entry): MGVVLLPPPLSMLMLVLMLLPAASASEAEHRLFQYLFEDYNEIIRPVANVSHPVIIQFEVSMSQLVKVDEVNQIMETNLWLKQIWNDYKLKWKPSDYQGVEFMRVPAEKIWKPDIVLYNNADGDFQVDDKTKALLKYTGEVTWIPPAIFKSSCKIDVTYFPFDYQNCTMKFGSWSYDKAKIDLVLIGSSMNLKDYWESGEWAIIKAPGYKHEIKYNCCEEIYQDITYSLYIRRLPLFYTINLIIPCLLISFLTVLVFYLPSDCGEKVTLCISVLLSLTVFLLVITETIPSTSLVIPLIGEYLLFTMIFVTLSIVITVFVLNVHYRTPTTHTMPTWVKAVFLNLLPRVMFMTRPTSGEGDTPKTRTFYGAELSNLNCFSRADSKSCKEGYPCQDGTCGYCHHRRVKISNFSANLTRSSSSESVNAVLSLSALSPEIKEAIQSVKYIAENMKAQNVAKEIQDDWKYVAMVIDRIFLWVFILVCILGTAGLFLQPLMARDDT
Sequence of Neuronal acetylcholine receptor; alpha3/beta2 (P12390 whole entry): as the sequence (P12390 whole entry) above

## c1ncc(-c2cc(CCN3CCOCC3)no2)cc1OC[C@@H]1CCN1
[1]
  IC50: > 1000 nM
[2]
  EC50: > 1000 nM
[3]
  IC50: > 1000 nM
[4]
  EC50: > 1000 nM
[5]
  IC50: > 100 nM
[6]; read-out: pEC50 (converted)
  EC50: > 100 nM
[6]; sh-ep1, read-out: EC50
  EC50: > 100 nM
[7]
  inhibition: < 50%
[8]
  Ki: 26.3 nM
[9]
  Ki: 11 nM
[10]
  inhibition: < 50%
[11]
  Ki: 117 nM
[12]
  inhibition: < 50%

## FCCCc1cc(-c2cncc(OC[C@@H]3CCN3)c2)on1
Mus musculus [13]
  Activity: Active
Mus musculus [14]
  Activity: Active
[1]
  IC50: > 1000 nM
[2]
  EC50: > 1000 nM

## CCNC(=O)OCCc1cc(-c2cncc(OC[C@@H]3CCN3)c2)on1
[1]
  IC50: > 1000 nM
[2]
  EC50: > 1000 nM

## OCCc1cc(-c2cncc(OC[C@H]3NC[C@@H]4C[C@@H]43)c2)on1
[1]
  IC50: > 1000 nM
[2]
  EC50: > 1000 nM

## CN1CCC[C@H]1c1cccnc1 [NICOTINE]
[2]
  EC50: > 1000 nM

## O=C(Nc1ccccc1)OCCc1cc(-c2cncc(OC[C@@H]3CCN3)c2)on1
[1]
  IC50: > 1000 nM
[2]
  EC50: > 1000 nM

## CCc1cc(-c2cncc(OC[C@H]3NC[C@@H]4C[C@@H]43)c2)on1
[1]
  IC50: > 1000 nM
[2]
  EC50: > 1000 nM

## OCCCc1cc(-c2cncc(OC[C@@H]3CCCN3)c2)on1
[1]
  IC50: > 1000 nM
[2]
  EC50: > 1000 nM

## OCCc1cc(-c2cncc(OC[C@@H]3CCCN3)c2)on1
[1]
  IC50: > 1000 nM
[2]
  EC50: > 1000 nM

## c1ncc(-c2cc(CCN3CCOCC3)no2)cc1OC[C@@H]1CCCN1
[1]
  IC50: > 1000 nM
[2]
  EC50: > 1000 nM
[3]
  IC50: > 1000 nM
[4]
  EC50: > 1000 nM
[5]
  IC50: > 100 nM
[6]; read-out: pEC50 (converted)
  EC50: > 100 nM
[6]; sh-ep1, read-out: EC50
  EC50: > 100 nM
[7]
  inhibition: < 50%
[8]
  Ki: 132 nM
[9]
  Ki: 32 nM
[10]
  inhibition: < 50%
[11]
  Ki: 575 nM
[12]
  inhibition: < 50%

## FC(F)CCc1cc(-c2cncc(OC[C@@H]3CCN3)c2)on1
Mus musculus [13]
  Activity: Active
Mus musculus [14]
  Activity: Active
[1]
  IC50: > 1000 nM
[2]
  EC50: > 1000 nM

## FC(F)(F)CCc1cc(-c2cncc(OC[C@@H]3CCN3)c2)on1
[1]
  IC50: > 1000 nM
[2]
  EC50: > 1000 nM

## c1cncc(OC[C@@H]2CCN2)c1
[15]
  EC50: 800 nM
[16]
  Ki: 314 nM

## CCc1cc(-c2cncc(OC[C@@H]3CCN3)c2)on1
Mus musculus [13]
  Activity: Active
Mus musculus [17]
  Activity: Active
Mus musculus [14]
  Activity: Active
[1]
  IC50: > 1000 nM
[2]
  EC50: > 1000 nM

## CN1CCC[C@H]1COc1cncc(-c2cc(CCO)no2)c1
[1]
  IC50: > 1000 nM
[2]
  EC50: > 1000 nM

## OCCc1cc(-c2cncc(OC[C@@H]3CCN3)c2)on1
[1]
  IC50: > 1000 nM
[2]
  EC50: > 1000 nM

## O=C(Nc1ccccc1)OCCc1cc(-c2cncc(OC[C@@H]3CCCN3)c2)on1
[1]
  IC50: > 1000 nM
[2]
  EC50: > 1000 nM

## c1cnc2cc3c(cc2n1)[C@@H]1CNC[C@H]3C1 [VARENICLINE]
[2]
  EC50: > 1000 nM
[18]
  Imax: 83%
[19]
  Efficacy: 34%
[20]
  Efficacy: 106%
[21]
  Ki: 110 nM

## COCCc1cc(-c2cncc(OC[C@@H]3CCN3)c2)on1
[1]
  IC50: > 1000 nM
[2]
  EC50: > 1000 nM

## CN[C@H]1CC[C@@H](c2ccc(Cl)c(Cl)c2)c2ccccc21
Mus musculus [22]
  Activity: Active

## CCNC(=O)OCCc1cc(-c2cncc(OC[C@@H]3CCCN3)c2)on1
[1]
  IC50: > 1000 nM
[2]
  EC50: > 1000 nM
